In brackets after ≈: the same amount, converted by molar mass. Bounds are passed on as bounds.

Type in all cases: functional
The test system of assay [1] is Mycobacterium tuberculosis. Put plainly: Antitubercular activity against Mycobacterium tuberculosis H37Rv after 5 days by microplate alamar blue assay. The note with it: 120 h. (In general: Alamar Blue is a resazurin reagent that responds to reducing activity.)
The next assay deals with Staphylococcus aureus. Put plainly: Antimicrobial activity against gram-positive Staphylococcus aureus ATCC 43300 at 32 ug/ml after 18 hrs. The note with it: ATCC 43300, 18 h. Put shortly: (§1)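 Whole-cell growth inhibition screen at a single final concentration of 32 µg/mL, in duplicate on different plates, with 0.3% DMSO final. Bacteria grown overnight in cation-adjusted Mueller Hinton broth at 37°C, diluted 40-fold, and grown 1.5-3 h to mid-log. Wells seeded at 5×10^5 CFU/mL and incubated 18 h at 37°C without shaking. OD600 read; percent inhibition calculated against media-only and untreated-bacteria controls on the same plate. Colistin (Gram-negative) and vancomycin (Gram-positive) were the standards.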

Another assay has as its system Pseudomonas aeruginosa. Briefly: Antimicrobial activity against gram-negative Pseudomonas aeruginosa ATCC 27853 at 32 ug/ml after 18 hrs. As to conditions: ATCC 27853, 18 h. Put shortly: as §1
A further assay relates to Candida albicans. Put plainly: Antifungal activity against Candida albicans ATCC 90028 at 32 ug/ml after 24 hrs. As to conditions: ATCC 90028, 24 h.
Assay [2] concerns Mycobacterium tuberculosis. Briefly: Antitubercular activity against Mycobacterium tuberculosis H37Rv at 50 ug/ml after 5 days by microplate alamar blue assay relative to control. As to conditions: 120 h. In outline:
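M. tuberculosis H37Rv tested by microplate alamar blue assay, reading the resazurin-to-resorufin colour change, at an initial 50 µg/ml. Rifampicin and isoniazid were the standards.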

The test system of another assay is Acinetobacter baumannii. Put plainly: Antimicrobial activity against gram-negative Acinetobacter baumannii ATCC 19606 at 32 ug/ml after 18 hrs. As to conditions: ATCC 19606 = CIP 70.34 = JCM 6841, 18 h. Put shortly: as §1

`Cc1ccn2c(CN3CCOCC3)c(-c3ccccc3)nc2c1` had an MIC95 in assay [1] of 40 µg/mL (≈ 130 µM). Also, the inhibition (as a rule, how much of the control response was suppressed) at 32 µg/mL was 15.8 to 23.5% with Staphylococcus aureus, 10.6 to 15.2% with Pseudomonas aeruginosa and 0.89 to 1.68% with Candida albicans. For the same molecule, the inhibition at 50 µg/mL in assay [2] is 95%.

`Fc1ccc(-c2nc3ccccn3c2CN2CCOCC2)cc1` had an MIC95 in assay [1] of 22.2 µg/mL (≈ 71.3 µM). The inhibition at 32 µg/mL with Staphylococcus aureus was 22.3 to 30.3%; in the assay with Pseudomonas aeruginosa, 11 to 14.3%; with Candida albicans, 0.63 to 5.39%. The same molecule showed an inhibition at 50 µg/mL in assay [2] of 95%.

Take `COc1ccc(-c2nc3ccccc3n2-c2ccccc2)cc1O`: in assay [1], the MIC95 worked out at 8 µg/mL (≈ 25.3 µM). For the same molecule, the inhibition at 32 µg/mL lay within 7.7 to 15.5% in the assay on Staphylococcus aureus, 1.32 to 7.73% in the assay on Pseudomonas aeruginosa and 6.64 to 11.3% with Candida albicans. At 50 µg/mL the inhibition in assay [2] was 95%.

`Cc1ccn2c(CN3CCCCC3)c(-c3ccccc3)nc2c1` had an MIC95 in assay [1] of 33.7 µg/mL (≈ 110 µM). The inhibition at 50 µg/mL in assay [2] amounted to 95%.

Regarding `COc1ccc(-c2nc3ccccc3n2-c2cc(C)ccc2C)cc1`, the MIC95 in assay [1] was above 50 µg/mL. For the same molecule, the inhibition at 32 µg/mL with Staphylococcus aureus fell in the range of 9.57 to 10%; in the assay with Acinetobacter baumannii, 3.5 to 38.8%; with Pseudomonas aeruginosa it was 5.72 to 19.7%; in the assay with Candida albicans, 1.69 to 4.32%. In addition, the inhibition at 50 µg/mL in assay [2] worked out at 80%.

`c1ccc(-c2nc3ccccn3c2CN2CCCCC2)cc1` yielded an MIC95 in assay [1] above 50 µg/mL. For the same molecule, the inhibition at 32 µg/mL in the assay on Staphylococcus aureus lay in the range of 14.8 to 19.4%; in the assay on Acinetobacter baumannii, 1.56 to 10.4%; in the assay with Pseudomonas aeruginosa, 11.4 to 17.7%; with Candida albicans, 2.41 to 3.93%. Moreover, the inhibition at 50 µg/mL in assay [2] is 95%.

In the case of `COc1ccc(-c2nc3ccccc3n2-c2ccc(F)cc2)cc1`, in assay [1], the MIC95 is above 50 µg/mL. Also, the inhibition at 32 µg/mL with Staphylococcus aureus is 11.6 to 12.7%; in the assay on Pseudomonas aeruginosa, 5.18 to 12.8%; in the assay on Candida albicans, 1.62 to 1.69%. The molecule also had an inhibition at 50 µg/mL in assay [2] of 6%.

Turning to `Cc1ccn2c(CN3CCOCC3)c(-c3ccc(F)cc3)nc2c1`, the MIC95 in assay [1] worked out at 23.9 µg/mL (≈ 73.5 µM). For the same molecule, the inhibition at 32 µg/mL lay within 20.1 to 21.8% with Staphylococcus aureus, 9.71 to 27% in the assay with Pseudomonas aeruginosa and 2.74 to 7.44% with Candida albicans. This molecule also displayed an inhibition at 50 µg/mL in assay [2] of 95%.

For `COc1ccc(-c2nc3ccccc3n2-c2cccc(Cl)c2)cc1`, the MIC95 in assay [1] is above 50 µg/mL. In addition, the results for the inhibition at 32 µg/mL in the assay on Staphylococcus aureus, in the assay with Pseudomonas aeruginosa and in the assay with Candida albicans were 14.1 to 16%, 7.07 to 24.5% and 4.66 to 7.76%, respectively. The same molecule had an inhibition at 50 µg/mL in assay [2] of 0%.

On to `Cc1ccc2nc(-c3ccc(F)cc3)c(CN3CCOCC3)n2c1`, for which the MIC95 in assay [1] was found to be 17 µg/mL (≈ 52.2 µM). Further, the inhibition at 32 µg/mL with Staphylococcus aureus was 25.1 to 26.2%; in the assay on Candida albicans, 3.4 to 6.17%. The same molecule registered an inhibition at 50 µg/mL in assay [2] of 95%.

In the case of `Oc1ccc(-c2nc(-c3ccccc3)cn2-c2ccccc2)cc1`, the MIC95 in assay [1] worked out at 17.8 µg/mL (≈ 57 µM). In assay [2], this molecule showed an inhibition at 50 µg/mL of 95%.

With `COc1ccc(-c2nc3ccccc3n2-c2cccc(OC)c2)cc1`, in assay [1], the MIC95 was above 50 µg/mL. Besides, the inhibition at 32 µg/mL lay in the range of 7.42 to 20.4% in the assay on Staphylococcus aureus, 19.7 to 59.9% with Acinetobacter baumannii, 9.8 to 11.2% in the assay with Pseudomonas aeruginosa and 5.26 to 8.76% with Candida albicans. In assay [2], this molecule came in with an inhibition at 50 µg/mL of 14%.

`COc1ccc(-c2nc(-c3ccccc3)cn2-c2ccccc2)cc1` gave an MIC95 in assay [1] of 20.3 µg/mL (≈ 62.2 µM). In addition, the inhibition at 32 µg/mL lay in the range of 3.07 to 13.3% in the assay with Staphylococcus aureus, 23.1 to 34.8% with Acinetobacter baumannii, 2.98 to 16.6% with Pseudomonas aeruginosa and 17.5 to 26.4% with Candida albicans. The molecule further showed an inhibition at 50 µg/mL in assay [2] of 95%.

In assay [1], `NNC(=O)c1ccncc1` [ISONIAZID] came in with an MIC95 of 0.06 to 0.11 µg/mL (≈ 0.438 to 0.802 µM). Besides, the inhibition at 50 µg/mL in assay [2] is 95%.

For the molecule `CO[C@H]1/C=C/O[C@@]2(C)Oc3c(C)c(O)c4c(O)c(c(/C=N/N5CCN(C)CC5)c(O)c4c3C2=O)NC(=O)/C(C)=C\C=C\[C@H](C)[C@H](O)[C@@H](C)[C@@H](O)[C@@H](C)[C@H](OC(C)=O)[C@@H]1C` [RIFAMPIN], the MIC95 in assay [1] lay within 0.03 to 0.5 µg/mL (≈ 0.0365 to 0.608 µM). Moreover, the inhibition at 50 µg/mL in assay [2] stood at 95%.

For the origin of these results see ChEMBL document CHEMBL4043142, “Discovery of new leads against Mycobacterium tuberculosis using scaffold hopping and shape based similarity” (Bioorg Med Chem, 2017).
